Test results reported in ChEMBL document CHEMBL3351726 (J Med Chem, 2014).
Residues, ends and D or L forms follow the SMILES beside them.

What was measured:
[1] = Retention time of the compound measured over 30 mins at flow rate of 1 mL/min by HPLC; format: physicochemical; conditions: 0.5 h
Summary of the method: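 Reversed-phase analytical HPLC or LC−MS on a SymmetryShield RP18 column (5 μm, 4.6 × 150 mm). Gradient 10−60% B over 30 min at 1 mL/min; A = 0.1% TFA in water, B = 0.1% TFA in acetonitrile.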

[2] = Retention time of the compound measured over 15 mins at flow rate of 1 mL/min by HPLC
HEK293 = test: Selectivity ratio of IC50 for rat Nav1.2 expressed in HEK-293 cells to IC50 for human Nav1.7 expressed in HEK-293 cells; format: cell-based

Work on `[H][C@]12CSSC[C@@H](C(=O)N[C@@H](CCCCN)C(=O)N[C@@H](CCCCN)C(=O)N[C@@H](CCCCN)C(=O)N[C@H](C(=O)N[C@@H](CC(C)C)C(=O)N[C@@H](Cc3c[nH]c4ccccc34)C(=O)O)[C@@H](C)CC)NC(=O)[C@H](Cc3c[nH]c4ccccc34)NC(=O)[C@H](CC(C)C)NC(=O)[C@H](CCCNC(=N)N)NC(=O)[C@]3([H])CSSC[C@]([H])(NC(=O)[C@]([H])([C@@H](C)O)NC(=O)[C@H](Cc4c[nH]c5ccccc45)NC(=O)[C@H](CCSC)NC(=O)[C@H](Cc4c[nH]c5ccccc45)NC(=O)[C@H](CCCCN)NC(=O)[C@H](CCC(N)=O)NC(=O)[C@@H](NC(=O)[C@@H](N)Cc4ccc(O)cc4)CSSC[C@]([H])(NC1=O)C(=O)N[C@@H](CCC(=O)O)C(=O)NCC(=O)N[C@@H](CC(C)C)C(=O)N[C@@H](C(C)C)C(=O)N3)C(=O)N[C@@H](CC(=O)O)C(=O)N[C@@H](CO)C(=O)N[C@@H](C)C(=O)N[C@@H](CCCNC(=N)N)C(=O)N[C@@H](CCCCN)C(=O)N2` (HELM PEPTIDE1{Y.C.Q.K.W.M.W.T.C.D.S.A.R.K.C.C.E.G.L.V.C.R.L.W.C.K.K.K.I.L.W}$PEPTIDE1,PEPTIDE1,2:R3-16:R3|PEPTIDE1,PEPTIDE1,9:R3-21:R3|PEPTIDE1,PEPTIDE1,15:R3-25:R3$$$V2.0) yielded a Retention_time [1] of 15.88 min, a Retention_time [2] of 9.05 min and a Ratio IC50 (HEK293) of 33.

With `CC[C@H](C)[C@H](NC(=O)[C@@H](NC(=O)[C@H](CCCCN)NC(=O)[C@H](CCCCN)NC(=O)[C@@H]1CSSC[C@@H]2NC(=O)[C@H](CCCCN)NC(=O)[C@H](CCCNC(=N)N)NC(=O)[C@H](CCC(=O)O)NC(=O)[C@H](CO)NC(=O)[C@H](CC(=O)O)NC(=O)[C@@H]3CSSC[C@H](NC(=O)[C@H](C(C)C)NC(=O)[C@H](CCSC)NC(=O)CNC(=O)[C@H](CCC(=O)O)NC(=O)[C@H](CSSC[C@H](NC(=O)[C@@H](N)Cc4ccc(O)cc4)C(=O)N[C@@H](CCC(N)=O)C(=O)N[C@@H](CCCCN)C(=O)N[C@@H](Cc4c[nH]c5ccccc45)C(=O)N[C@@H](CCSC)C(=O)N[C@@H](Cc4c[nH]c5ccccc45)C(=O)N[C@@H]([C@@H](C)O)C(=O)N3)NC2=O)C(=O)N[C@@H](CCCNC(=N)N)C(=O)N[C@@H](CC(C)C)C(=O)N[C@@H](Cc2c[nH]c3ccccc23)C(=O)N1)[C@@H](C)CC)C(=O)O` the Retention_time [1] was 18.47 min, the Retention_time [2] was 9.44 min and the Ratio IC50 (HEK293) was 2.

Work on `CC[C@H](C)[C@H](NC(=O)[C@H](CCCCN)NC(=O)[C@H](CCCCN)NC(=O)[C@@H]1CSSC[C@@H]2NC(=O)[C@H](CCCCN)NC(=O)[C@H](CCCNC(=N)N)NC(=O)[C@H](C)NC(=O)[C@H](CO)NC(=O)[C@H](CC(=O)O)NC(=O)[C@@H]3CSSC[C@H](NC(=O)[C@H](C(C)C)NC(=O)[C@H](CC(C)C)NC(=O)CNC(=O)[C@H](CCC(=O)O)NC(=O)[C@H](CSSC[C@H](NC(=O)[C@@H](N)Cc4ccc(O)cc4)C(=O)N[C@@H](CCC(N)=O)C(=O)N[C@@H](CCCCN)C(=O)N[C@@H](Cc4c[nH]c5ccccc45)C(=O)N[C@@H](CCSC)C(=O)N[C@@H](Cc4c[nH]c5ccccc45)C(=O)N[C@@H]([C@@H](C)O)C(=O)N3)NC2=O)C(=O)N[C@@H](CCCNC(=N)N)C(=O)N[C@@H](CC(C)C)C(=O)N[C@@H](Cc2c[nH]c3ccccc23)C(=O)N1)C(=O)N[C@H](C(=O)N[C@@H](Cc1c[nH]c2ccccc12)C(=O)O)[C@@H](C)CC` (HELM PEPTIDE1{Y.C.Q.K.W.M.W.T.C.D.S.A.R.K.C.C.E.G.L.V.C.R.L.W.C.K.K.I.I.W}$PEPTIDE1,PEPTIDE1,2:R3-16:R3|PEPTIDE1,PEPTIDE1,9:R3-21:R3|PEPTIDE1,PEPTIDE1,15:R3-25:R3$$$V2.0) yielded a Retention_time [1] of 15.83 min, a Retention_time [2] of 9.29 min and a Ratio IC50 (HEK293) of 9.

Molecule `[H][C@]12CSSC[C@@H](C(=O)N[C@@H](CCCCN)C(=O)N[C@@H](CCCCN)C(=O)N[C@@H](CCCCN)C(=O)N[C@@](C)(CC(C)C)C(=O)N[C@@H](Cc3c[nH]c4ccccc34)C(=O)O)NC(=O)[C@H](Cc3c[nH]c4ccccc34)NC(=O)[C@H](CC(C)C)NC(=O)[C@H](CCCNC(=N)N)NC(=O)[C@]3([H])CSSC[C@]([H])(NC(=O)[C@]([H])([C@@H](C)O)NC(=O)[C@H](Cc4c[nH]c5ccccc45)NC(=O)[C@H](CCSC)NC(=O)[C@H](Cc4c[nH]c5ccccc45)NC(=O)[C@H](CCCCN)NC(=O)[C@H](CCC(N)=O)NC(=O)[C@@H](NC(=O)[C@@H](N)Cc4ccc(O)cc4)CSSC[C@]([H])(NC1=O)C(=O)N[C@@H](CCC(=O)O)C(=O)NCC(=O)N[C@@H](CC(C)C)C(=O)N[C@@H](C(C)C)C(=O)N3)C(=O)N[C@@H](CC(=O)O)C(=O)N[C@@H](CO)C(=O)N[C@@H](C)C(=O)N[C@@H](CCCNC(=N)N)C(=O)N[C@@H](CCCCN)C(=O)N2` (HELM PEPTIDE1{Y.C.Q.K.W.M.W.T.C.D.S.A.R.K.C.C.E.G.L.V.C.R.L.W.C.K.K.K.[CC(C)C[C@](C)(N[*:1])C(=O)[*:2]].W}$PEPTIDE1,PEPTIDE1,2:R3-16:R3|PEPTIDE1,PEPTIDE1,9:R3-21:R3|PEPTIDE1,PEPTIDE1,15:R3-25:R3$$$V2.0) has a Retention_time [1] of 15.29 min, a Retention_time [2] of 9.28 min and a Ratio IC50 (HEK293) of 3.5.

In the case of `[H][C@]12CSSC[C@@H](C(=O)N[C@@H](CCCCN)C(=O)N[C@@H](CCCCN)C(=O)N[C@@H](CCCCN)C(=O)N(C)[C@@H](CC(C)C)C(=O)N[C@H](C(=O)O)[C@@H](C)CC)NC(=O)[C@H](Cc3c[nH]c4ccccc34)NC(=O)[C@H](CC(C)C)NC(=O)[C@H](CCCNC(=N)N)NC(=O)[C@]3([H])CSSC[C@]([H])(NC(=O)[C@]([H])([C@@H](C)O)NC(=O)[C@H](Cc4c[nH]c5ccccc45)NC(=O)[C@H](CCSC)NC(=O)[C@H](Cc4c[nH]c5ccccc45)NC(=O)[C@H](CCCCN)NC(=O)[C@H](CCC(N)=O)NC(=O)[C@@H](NC(=O)[C@@H](N)Cc4ccc(O)cc4)CSSC[C@]([H])(NC1=O)C(=O)N[C@@H](CCC(=O)O)C(=O)NCC(=O)N[C@@H](CC(C)C)C(=O)N[C@@H](C(C)C)C(=O)N3)C(=O)N[C@@H](CC(=O)O)C(=O)N[C@@H](CO)C(=O)N[C@@H](C)C(=O)N[C@@H](CCCNC(=N)N)C(=O)N[C@@H](CCCCN)C(=O)N2` (HELM PEPTIDE1{Y.C.Q.K.W.M.W.T.C.D.S.A.R.K.C.C.E.G.L.V.C.R.L.W.C.K.K.K.[meL].I}$PEPTIDE1,PEPTIDE1,2:R3-16:R3|PEPTIDE1,PEPTIDE1,9:R3-21:R3|PEPTIDE1,PEPTIDE1,15:R3-25:R3$$$V2.0), the Retention_time [1] is reported as 14.4 min, the Retention_time [2] is reported as 8.79 min and the Ratio IC50 (HEK293) is reported as 2.8.

Molecule `CSCC[C@@H]1NC(=O)CNC(=O)[C@H](CCC(=O)O)NC(=O)[C@@H]2CSSC[C@H](NC(=O)[C@@H](N)Cc3ccc(O)cc3)C(=O)N[C@@H](CCC(N)=O)C(=O)N[C@@H](CCCCN)C(=O)N[C@@H](Cc3c[nH]c4ccccc34)C(=O)N[C@@H](CCSC)C(=O)N[C@@H](Cc3c[nH]c4ccccc34)C(=O)N[C@@H]([C@@H](C)O)C(=O)N[C@H]3CSSC[C@H](NC(=O)[C@H](C(C)C)NC1=O)C(=O)N[C@@H](CCCNC(=N)N)C(=O)N[C@@H](CC(C)C)C(=O)N[C@@H](Cc1c[nH]c4ccccc14)C(=O)N[C@H](C(=O)N[C@@H](CCCCN)C(=O)N[C@@H](CCCCN)C(=O)N[C@@H](CCCCN)C(=O)N[C@@H](CC(C)C)C(=O)N[C@@H](Cc1c[nH]c4ccccc14)C(N)=O)CSSC[C@H](NC(=O)[C@H](CCCCN)NC(=O)[C@H](CCCNC(=N)N)NC(=O)[C@H](CCC(=O)O)NC(=O)[C@H](CO)NC(=O)[C@H](CC(=O)O)NC3=O)C(=O)N2` has a Retention_time [1] of 14.78 min and a Retention_time [2] of 9 min.

`CSCC[C@@H]1NC(=O)CNC(=O)[C@H](CCC(=O)O)NC(=O)[C@@H]2CSSC[C@H](NC(=O)[C@@H](N)Cc3ccc(O)cc3)C(=O)N[C@@H](CCC(N)=O)C(=O)N[C@@H](CCCCN)C(=O)N[C@@H](Cc3c[nH]c4ccccc34)C(=O)N[C@@H](CCSC)C(=O)N[C@@H](Cc3c[nH]c4ccccc34)C(=O)N[C@@H]([C@@H](C)O)C(=O)N[C@H]3CSSC[C@H](NC(=O)[C@H](C(C)C)NC1=O)C(=O)N[C@@H](CCCNC(=N)N)C(=O)N[C@@H](CC(C)C)C(=O)N[C@@H](Cc1c[nH]c4ccccc14)C(=O)N[C@H](C(=O)N[C@@H](CCCCN)C(=O)N[C@@H](CCCCN)C(=O)N[C@@H](CCCCN)C(=O)N[C@@H](CC(C)C)C(=O)N[C@@H](Cc1c[nH]c4ccccc14)C(=O)O)CSSC[C@H](NC(=O)[C@H](CCCCN)NC(=O)[C@H](CCCNC(=N)N)NC(=O)[C@H](CCC(=O)O)NC(=O)[C@H](CO)NC(=O)[C@H](CC(=O)O)NC3=O)C(=O)N2` gave a Retention_time [1] of 14.54 min and a Retention_time [2] of 9.35 min.

In the case of `[H][C@]12CSSC[C@@H](C(=O)N[C@@H](CCCCN)C(=O)N[C@@H](CCCCN)C(=O)N[C@H](C(=O)N[C@H](C(=O)O)[C@@H](C)CC)[C@@H](C)CC)NC(=O)[C@H](Cc3c[nH]c4ccccc34)NC(=O)[C@H](CC(C)C)NC(=O)[C@H](CCCNC(=N)N)NC(=O)[C@]3([H])CSSC[C@]([H])(NC(=O)[C@]([H])([C@@H](C)O)NC(=O)[C@H](Cc4c[nH]c5ccccc45)NC(=O)[C@H](CCSC)NC(=O)[C@H](Cc4c[nH]c5ccccc45)NC(=O)[C@H](CCCCN)NC(=O)[C@H](CCC(N)=O)NC(=O)[C@@H](NC(=O)[C@@H](N)Cc4ccc(O)cc4)CSSC[C@]([H])(NC1=O)C(=O)N[C@@H](CCC(=O)O)C(=O)NCC(=O)N[C@@H](CC(C)C)C(=O)N[C@@H](C(C)C)C(=O)N3)C(=O)N[C@@H](CC(=O)O)C(=O)N[C@@H](CO)C(=O)N[C@@H](C)C(=O)N[C@@H](CCCNC(=N)N)C(=O)N[C@@H](CCCCN)C(=O)N2` (HELM PEPTIDE1{Y.C.Q.K.W.M.W.T.C.D.S.A.R.K.C.C.E.G.L.V.C.R.L.W.C.K.K.I.I}$PEPTIDE1,PEPTIDE1,2:R3-16:R3|PEPTIDE1,PEPTIDE1,9:R3-21:R3|PEPTIDE1,PEPTIDE1,15:R3-25:R3$$$V2.0), the Retention_time [1] is reported as 12.58 min and the Retention_time [2] is reported as 7.9 min.
